# In ChEMBL document CHEMBL1146277, “The discovery of 6-[2-(5-chloro-2-{[(2,4-difluorophenyl)methyl]oxy}phenyl)-1-cyclopenten-1-yl]-2-pyridinecarboxylic acid, GW848687X, a potent and selective prostaglandin EP1 receptor antagonist for the treatment of inflammatory pain” (Bioorg Med Chem Lett, 2007):
# Active and inactive are the calls of the source. No cut-off for these calls is given here.
# What was measured:
# [1] = biological target: T1, Prostaglandin E2 receptor EP1 subtype (Homo sapiens, UniProt P34995); assay: Inhibition of human EP1 receptor
# T1 sequence (P34995 whole entry): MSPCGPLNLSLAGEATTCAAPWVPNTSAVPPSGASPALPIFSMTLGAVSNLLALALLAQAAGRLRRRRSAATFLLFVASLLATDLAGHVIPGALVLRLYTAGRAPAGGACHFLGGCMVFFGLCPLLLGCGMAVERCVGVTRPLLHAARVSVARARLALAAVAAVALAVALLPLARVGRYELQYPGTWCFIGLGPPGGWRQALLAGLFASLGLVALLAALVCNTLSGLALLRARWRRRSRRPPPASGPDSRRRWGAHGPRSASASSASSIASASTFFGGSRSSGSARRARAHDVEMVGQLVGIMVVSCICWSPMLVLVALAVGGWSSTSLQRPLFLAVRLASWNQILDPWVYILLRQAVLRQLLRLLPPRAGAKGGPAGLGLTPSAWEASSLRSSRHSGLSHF
# [2] = biological target: T2, Prostaglandin E2 receptor EP3 subtype (Homo sapiens, UniProt P43115); assay: Inhibition of human EP3 receptor
# T2 sequence (P43115 whole entry): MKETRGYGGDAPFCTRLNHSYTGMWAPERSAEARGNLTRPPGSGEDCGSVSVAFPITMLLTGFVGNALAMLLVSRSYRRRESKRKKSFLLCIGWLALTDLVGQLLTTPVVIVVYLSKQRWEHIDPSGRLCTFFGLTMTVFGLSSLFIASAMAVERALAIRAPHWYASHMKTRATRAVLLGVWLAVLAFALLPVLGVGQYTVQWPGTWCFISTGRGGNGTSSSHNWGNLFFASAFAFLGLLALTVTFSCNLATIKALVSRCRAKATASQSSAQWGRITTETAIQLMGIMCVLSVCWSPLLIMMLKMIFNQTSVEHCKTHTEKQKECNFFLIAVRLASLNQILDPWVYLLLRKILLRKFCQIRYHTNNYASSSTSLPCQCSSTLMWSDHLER
# [3] = Blood clearance in rat at 1 mg/kg, iv; type: ADME, organism-based; set-up: dose 1 mg/kg, route intravenous; conditions: whole blood
# [4] = Volume of distribution in rat at 1 mg/kg, iv; type: ADME, organism-based; set-up: dose 1 mg/kg, route intravenous; conditions: in vivo, read-out: Vdss
# [5] = Half life in rat at 1 mg/kg, iv; type: ADME, organism-based; set-up: dose 1 mg/kg, route intravenous; conditions: in vivo
# [6] = Intrinsic clearance in rat liver microsomes; type: ADME, Microsome
# How it was run: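 Rate of metabolism measured as intrinsic clearance (ml/min/g) in a rat microsomal assay.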
# Cytochrome P450 2C9 = Cytochrome P450 2C9 (Homo sapiens, UniProt P11712); assay: Inhibition of human CYP2C9; type: ADME
# Cytochrome P450 2C9, sequence (P11712 whole entry): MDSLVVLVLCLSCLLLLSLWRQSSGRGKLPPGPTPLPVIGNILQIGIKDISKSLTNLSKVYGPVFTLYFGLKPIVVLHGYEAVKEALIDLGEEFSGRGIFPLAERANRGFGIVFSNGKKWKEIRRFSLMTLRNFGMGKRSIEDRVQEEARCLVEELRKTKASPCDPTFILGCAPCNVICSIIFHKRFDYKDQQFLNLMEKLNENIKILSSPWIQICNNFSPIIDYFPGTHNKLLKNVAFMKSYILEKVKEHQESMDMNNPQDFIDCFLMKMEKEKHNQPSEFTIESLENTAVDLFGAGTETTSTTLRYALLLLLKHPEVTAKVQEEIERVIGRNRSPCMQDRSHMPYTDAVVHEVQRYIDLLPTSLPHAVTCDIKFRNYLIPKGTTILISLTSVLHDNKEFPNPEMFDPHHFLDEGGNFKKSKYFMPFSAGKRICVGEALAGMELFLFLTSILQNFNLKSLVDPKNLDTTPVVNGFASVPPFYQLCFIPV
# How it was run: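 Inhibition measured in a human recombinant CYP2C9 isozyme assay; IC₅₀ reported in µM.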
# [7] = Lipophilicity, log D of the compound; type: physicochemical; conditions: octanol/water
# Rattus norvegicus [8] = assay: Reversal of hypersensitivity in FCA rat model of acute inflammatory pain at 5 mg/kg, po; type: functional
# How it was run: (§1)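 Freund's complete adjuvant injected into one hind paw; 24 h later, with hypersensitivity established, rats received a single oral dose of test compound in 1% methylcellulose. Hypersensitivity was read by weight bearing as percent inhibition (reversal) for each dose. Tested either as a single 5 mg/kg po dose or as a 3-point dose response, with ED₅₀ calculated as the dose giving 50% reversal.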
# [9] = Blood clearance in rat; type: ADME, organism-based; conditions: whole blood
# [10] = Half life in rat; type: ADME, organism-based; conditions: in vivo
# Rattus norvegicus [11] = assay: Reversal of hypersensitivity in po dosed FCA rat model of acute inflammatory pain; type: functional; how it was run: as §1
# [12] = biological target: T1, Prostaglandin E2 receptor EP1 subtype; assay: Antagonist activity at human EP1 receptor; type: functional; conditions: read-out: pA2 (converted)
# [13] = Oral bioavailability in rat; type: ADME, organism-based; conditions: in vivo
# [14] = Oral bioavailability in dog; type: ADME, organism-based, Canis lupus familiaris; conditions: in vivo
# [15] = Half life in dog; type: ADME, organism-based, Canis lupus familiaris; conditions: in vivo
# Rattus norvegicus [16] = assay: Reversal of antihyperalgesic effect in chronic rat model of joint pain at 30 mg/kg bid for 5 days
Compound,IC50 [1] [nM],IC50 [2] [nM],also measured
CSc1ccc(OCc2ccc(F)cc2)c(C2=C(c3cccc(C(=O)O)c3)CCC2)c1,31.6,> 3160,–
O=C(O)c1cccc(C2=C(c3cc(Br)ccc3OCc3ccc(Cl)cc3F)CCC2)c1,2.51,> 3160,–
O=C(O)c1cncc(C2=C(c3cc(Cl)ccc3OCc3ccc(F)cc3F)CCC2)n1,2,–,CLint scaled [6]: 2.6 mL/min/g; IC50 (Cytochrome P450 2C9): 12000 nM; logD [7]: 1.6; Activity (Rattus norvegicus [8]): 52%
O=C(O)c1cccc(C2=C(c3cc(Br)ccc3OCc3ccc(F)cc3F)CCC2)c1,5.01,> 3160,clearance [3]: 35 mL/min/kg; Vd [4]: 0.6 L/kg; half-life [5]: 0.2 h
Cc1ncc(C2=C(c3cc(Cl)ccc3OCc3ccc(F)cc3)CCC2)cc1C(=O)O,1.58,–,CLint scaled [6]: 3.8 mL/min/g; IC50 (Cytochrome P450 2C9): 9000 nM; logD [7]: 2.7; Activity (Rattus norvegicus [8]): <30%
N#Cc1ccc(OCc2ccc(F)cc2F)c(C2=C(c3cccc(C(=O)O)c3)CCC2)c1,39.8,> 3160,–
O=C(O)c1cnnc(C2=C(c3cc(Cl)ccc3OCc3ccc(F)cc3F)CCC2)c1,6.31,–,CLint scaled [6]: 14 mL/min/g; IC50 (Cytochrome P450 2C9): 5400 nM; logD [7]: 1.2
O=C(O)c1cc(C2=C(c3cc(C(F)(F)F)ccc3OCc3ccccc3)CCC2)ccn1,39.8,–,–
O=C(O)c1cc(C2=C(c3cc(Cl)ccc3OCc3ccccc3)CCC2)ncn1,200,–,logD [7]: 1.2
CSc1ccc(OCc2ccc(F)cc2F)c(C2=C(c3cccc(C(=O)O)c3)CCC2)c1,15.8,> 3160,–
O=C(O)c1cccc(C2=C(c3cc(Cl)ccc3OCc3ccc(F)cc3F)CCC2)n1,2.51,–,CLint scaled [6]: 2.9 mL/min/g; IC50 (Cytochrome P450 2C9): 14000 nM; logD [7]: 2.6; clearance [9]: 7 mL/min/kg; half-life [10]: 2.2 h; ED50 (Rattus norvegicus [11]): 1.3 mg/kg; Kb [12]: 0.794 nM; bioavailability [13]: 54%; bioavailability [14]: 53%; half-life [15]: 2 h; Activity (Rattus norvegicus [16]): Active
COc1ccc(COc2ccc(Br)cc2C2=C(c3cccc(C(=O)O)c3)CCC2)cc1,39.8,> 3160,–
CS(=O)(=O)c1ccc(OCc2ccc(F)cc2F)c(C2=C(c3cccc(C(=O)O)c3)CCC2)c1,15.8,> 3160,–
O=C(O)c1cncc(C2=C(c3cc(C(F)(F)F)ccc3OCc3ccccc3)CCC2)c1,10,–,CLint scaled [6]: 2.2 mL/min/g; IC50 (Cytochrome P450 2C9): 14000 nM; logD [7]: 2.7; clearance [9]: 22 mL/min/kg; half-life [10]: 4.1 h; ED50 (Rattus norvegicus [11]): 1.3 mg/kg
N#Cc1ccc(OCc2ccc(F)cc2)c(C2=C(c3cccc(C(=O)O)c3)CCC2)c1,398,> 3160,–
O=C(O)c1ccnc(C2=C(c3cc(Cl)ccc3OCc3ccccc3)CCC2)n1,158,–,logD [7]: 0.8
O=C(O)c1ccnc(C2=C(c3cc(Br)ccc3OCc3ccc(F)cc3)CCC2)c1,3.16,–,CLint scaled [6]: 20 mL/min/g; IC50 (Cytochrome P450 2C9): 5000 nM; logD [7]: 2.7
CS(=O)(=O)c1ccc(OCc2ccc(F)cc2)c(C2=C(c3cccc(C(=O)O)c3)CCC2)c1,79.4,> 3160,–
O=C(O)c1cc(C2=C(c3cc(Cl)ccc3OCc3ccccc3)CCC2)cnn1,39.8,–,–

# Second part, led by results:
IC50 [1] [nM],IC50 [2] [nM],Compound,also measured
63.1,> 3160,CSc1ccc(OCc2ccccc2)c(C2=C(c3cccc(C(=O)O)c3)CCC2)c1,–
20,> 3160,O=C(O)c1cccc(C2=C(c3cc(Br)ccc3OCc3ccc(F)cc3)CCC2)c1,clearance [3]: 46 mL/min/kg; Vd [4]: 0.7 L/kg; half-life [5]: 0.2 h
12.6,> 3160,O=C(O)c1cccc(C2=C(c3cc(Br)ccc3OCc3ccc(Cl)cc3)CCC2)c1,clearance [3]: 33 mL/min/kg; Vd [4]: 0.4 L/kg
12.6,> 3160,O=C(O)c1cccc(C2=C(c3cc(Br)ccc3OCc3ccccc3)CCC2)c1,clearance [3]: 52 mL/min/kg; Vd [4]: 1 L/kg; half-life [5]: 0.3 h
6.31,> 3160,O=C(O)c1cccc(C2=C(c3ccccc3OCc3ccccc3)CCC2)c1,–
398,> 3160,O=C(O)c1cccc(C2=C(c3ccccc3OCc3ccc(Cl)c(Cl)c3)CCC2)c1,–
100,> 3160,N#Cc1ccc(OCc2ccccc2)c(C2=C(c3cccc(C(=O)O)c3)CCC2)c1,–
5.01,> 3160,O=C(O)c1cccc(C2=C(c3cc(Cl)ccc3OCc3ccccc3)CCC2)c1,–
200,> 3160,N#Cc1ccc(OCc2ccc(Cl)cc2)c(C2=C(c3cccc(C(=O)O)c3)CCC2)c1,–
50.1,> 3160,O=C(O)c1cccc(C2=C(c3ccccc3OCc3ccc(Cl)cc3F)CCC2)c1,–
100,> 3160,O=C(O)c1cccc(C2=C(c3cc(Br)ccc3OCc3ccc(Cl)c(Cl)c3)CCC2)c1,–
25.1,> 3160,O=C(O)c1cccc(C2=C(c3ccccc3OCc3ccc(F)cc3F)CCC2)c1,–
100,> 3160,COc1ccc(COc2ccccc2C2=C(c3cccc(C(=O)O)c3)CCC2)cc1,–
79.4,> 3160,CS(=O)(=O)c1ccc(OCc2ccccc2)c(C2=C(c3cccc(C(=O)O)c3)CCC2)c1,–
